The source made the active and inactive calls. The calls are words filed in the database; no cut-off is given here.

Activity, inhibition and Cmax data for one molecule are collected here from ChEMBL document CHEMBL4350961, “Discovery of Pyrrolo[3,2- d]pyrimidin-4-one Derivatives as a New Class of Potent and Cell-Active Inhibitors of P300/CBP-Associated Factor Bromodomain” (J Med Chem, 2019).

Data set [1] deals with Bromodomain-containing protein 3 (Homo sapiens) (UniProt Q15059). Briefly: Binding affinity to human partial length BRD3 bromodomain 1 (P24 to E144 residues) expressed in bacterial expression system at 1 uM by BROMOscan assay. Summed up:
(§1)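 BROMOscan bromodomain cross-screen run by an outside service, compound at 1 µM against 32 recombinant bromodomains. Binding given as percent of control.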

Data set [2] has as its target Testis-specific serine/threonine-protein kinase 4 (Homo sapiens) (UniProt Q6SA08). Briefly: Inhibition of recombinant full-length human TSSK4 at 10 uM using KKLNRTLSFAEPG as substrate measured after 40 mins in presence of [gamma33P]ATP by scintillation counting method.
Data set [3] concerns the target Homeodomain-interacting protein kinase 1 (Homo sapiens) (UniProt Q86Z02). Briefly: Inhibition of recombinant human activated HIPK1 (158 to 555 residues) at 10 uM using myelin basic protein as substrate measured after 40 mins in presence of [gamma33P]ATP by scintillation counting method.
The subject of data set [4] is Mast/stem cell growth factor receptor Kit (Homo sapiens), P10721 [D816V]. Put plainly: Inhibition of recombinant human c-Kit D816V mutant (544 to end residues) at 10 uM using poly(Glu, Tyr) 4:1 as substrate measured after 40 mins in presence of [gamma33P]ATP by scintillation counting method.
Data set [5] deals with Serine/threonine-protein kinase 17A (Homo sapiens) (UniProt Q9UEE5). Put plainly: Inhibition of recombinant full-length human DRAK1 at 10 uM using KKLNRTLSFAEPG as substrate measured after 40 mins in presence of [gamma33P]ATP by scintillation counting method.
Sequence of Serine/threonine-protein kinase 17A (Homo sapiens) (Q9UEE5 whole entry, the tested form may be a part): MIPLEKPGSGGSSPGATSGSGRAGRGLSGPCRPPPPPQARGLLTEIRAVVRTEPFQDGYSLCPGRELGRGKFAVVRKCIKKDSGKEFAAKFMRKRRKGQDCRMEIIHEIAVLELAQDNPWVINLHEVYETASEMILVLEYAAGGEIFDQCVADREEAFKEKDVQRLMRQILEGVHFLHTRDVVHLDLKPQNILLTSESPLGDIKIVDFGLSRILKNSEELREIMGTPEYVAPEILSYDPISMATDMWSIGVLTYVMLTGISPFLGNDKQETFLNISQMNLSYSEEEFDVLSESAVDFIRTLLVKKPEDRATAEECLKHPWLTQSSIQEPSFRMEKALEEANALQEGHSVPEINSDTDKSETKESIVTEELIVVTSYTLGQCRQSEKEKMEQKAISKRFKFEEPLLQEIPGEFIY
For data set [6], the system named is Serine/threonine-protein kinase TAO3 (Homo sapiens), Q9H2K8 [UNDEFINED MUTATION]. Briefly: Inhibition of human TAO3 (1 to 411 residues) using myelin basic protein as substrate measured after 40 mins in presence of [gamma33P]ATP by scintillation counting method.
Sequence of Serine/threonine-protein kinase TAO3 (Homo sapiens), Q9H2K8 [UNDEFINED MUTATION] (Q9H2K8 whole entry, looked up, stated change not applied, the tested form may be a part): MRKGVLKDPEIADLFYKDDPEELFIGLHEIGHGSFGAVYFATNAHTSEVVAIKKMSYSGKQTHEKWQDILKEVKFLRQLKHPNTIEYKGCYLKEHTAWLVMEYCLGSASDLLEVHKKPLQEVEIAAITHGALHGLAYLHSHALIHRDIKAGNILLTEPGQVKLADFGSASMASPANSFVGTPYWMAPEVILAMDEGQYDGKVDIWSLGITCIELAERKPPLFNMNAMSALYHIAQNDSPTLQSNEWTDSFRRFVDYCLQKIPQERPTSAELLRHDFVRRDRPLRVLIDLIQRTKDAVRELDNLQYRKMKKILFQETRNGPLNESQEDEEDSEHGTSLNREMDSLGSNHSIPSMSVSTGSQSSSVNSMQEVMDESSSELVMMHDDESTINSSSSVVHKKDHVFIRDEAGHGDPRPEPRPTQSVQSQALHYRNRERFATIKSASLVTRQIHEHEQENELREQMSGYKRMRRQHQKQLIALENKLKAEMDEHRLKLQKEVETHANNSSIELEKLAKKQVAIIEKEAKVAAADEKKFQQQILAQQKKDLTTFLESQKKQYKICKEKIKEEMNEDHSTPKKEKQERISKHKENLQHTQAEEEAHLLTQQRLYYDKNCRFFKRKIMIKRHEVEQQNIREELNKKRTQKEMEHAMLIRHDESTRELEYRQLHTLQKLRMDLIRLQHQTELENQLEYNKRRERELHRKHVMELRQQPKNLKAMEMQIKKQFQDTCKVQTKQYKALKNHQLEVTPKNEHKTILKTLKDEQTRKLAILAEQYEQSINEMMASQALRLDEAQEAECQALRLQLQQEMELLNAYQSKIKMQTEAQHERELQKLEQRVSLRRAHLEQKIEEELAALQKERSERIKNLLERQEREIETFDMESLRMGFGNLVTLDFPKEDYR
Data set [7] concerns the target Myosin light chain kinase, smooth muscle (Homo sapiens) (UniProt Q15746). Put plainly: Inhibition of recombinant human MLCK (1425 to 1771 residues) at 10 uM using […] as substrate measured after 40 mins in presence of [gamma33P]ATP by scintillation counting method.
Data set [8] concerns the target Fibroblast growth factor receptor 2 (Homo sapiens) (UniProt P21802). Briefly: Inhibition of recombinant human FGFR2 (456 to 770 residues) at 10 uM using poly(Glu, Tyr) 4:1 as substrate measured after 40 mins in presence of [gamma33P]ATP by scintillation counting method.
The subject of data set [9] is Serine/threonine-protein kinase Sgk1 (Homo sapiens), O00141 [S422D]. Briefly: Inhibition of recombinant human SGK S422D mutant (60 to end residues) at 10 uM using GRPRTSSFAEGKK as substrate measured after 40 mins in presence of [gamma33P]ATP by scintillation counting method.
The target in another data set is Peregrin (Homo sapiens) (UniProt P55201). Put plainly: Binding affinity to human partial length BRPF1 (E627 to G740 residues) expressed in bacterial expression system at 1 uM by BROMOscan assay. Summed up:
as §1

The target in data set [10] is Mitogen-activated protein kinase kinase kinase 5 (Homo sapiens) (UniProt Q99683). Briefly: Inhibition of recombinant human ASK1 (649 to 946 residues) at 10 uM using myelin basic protein as substrate measured after 40 mins in presence of [gamma33P]ATP by scintillation counting method.
Sequence of Mitogen-activated protein kinase kinase kinase 5 (Homo sapiens) (Q99683 whole entry, the tested form may be a part): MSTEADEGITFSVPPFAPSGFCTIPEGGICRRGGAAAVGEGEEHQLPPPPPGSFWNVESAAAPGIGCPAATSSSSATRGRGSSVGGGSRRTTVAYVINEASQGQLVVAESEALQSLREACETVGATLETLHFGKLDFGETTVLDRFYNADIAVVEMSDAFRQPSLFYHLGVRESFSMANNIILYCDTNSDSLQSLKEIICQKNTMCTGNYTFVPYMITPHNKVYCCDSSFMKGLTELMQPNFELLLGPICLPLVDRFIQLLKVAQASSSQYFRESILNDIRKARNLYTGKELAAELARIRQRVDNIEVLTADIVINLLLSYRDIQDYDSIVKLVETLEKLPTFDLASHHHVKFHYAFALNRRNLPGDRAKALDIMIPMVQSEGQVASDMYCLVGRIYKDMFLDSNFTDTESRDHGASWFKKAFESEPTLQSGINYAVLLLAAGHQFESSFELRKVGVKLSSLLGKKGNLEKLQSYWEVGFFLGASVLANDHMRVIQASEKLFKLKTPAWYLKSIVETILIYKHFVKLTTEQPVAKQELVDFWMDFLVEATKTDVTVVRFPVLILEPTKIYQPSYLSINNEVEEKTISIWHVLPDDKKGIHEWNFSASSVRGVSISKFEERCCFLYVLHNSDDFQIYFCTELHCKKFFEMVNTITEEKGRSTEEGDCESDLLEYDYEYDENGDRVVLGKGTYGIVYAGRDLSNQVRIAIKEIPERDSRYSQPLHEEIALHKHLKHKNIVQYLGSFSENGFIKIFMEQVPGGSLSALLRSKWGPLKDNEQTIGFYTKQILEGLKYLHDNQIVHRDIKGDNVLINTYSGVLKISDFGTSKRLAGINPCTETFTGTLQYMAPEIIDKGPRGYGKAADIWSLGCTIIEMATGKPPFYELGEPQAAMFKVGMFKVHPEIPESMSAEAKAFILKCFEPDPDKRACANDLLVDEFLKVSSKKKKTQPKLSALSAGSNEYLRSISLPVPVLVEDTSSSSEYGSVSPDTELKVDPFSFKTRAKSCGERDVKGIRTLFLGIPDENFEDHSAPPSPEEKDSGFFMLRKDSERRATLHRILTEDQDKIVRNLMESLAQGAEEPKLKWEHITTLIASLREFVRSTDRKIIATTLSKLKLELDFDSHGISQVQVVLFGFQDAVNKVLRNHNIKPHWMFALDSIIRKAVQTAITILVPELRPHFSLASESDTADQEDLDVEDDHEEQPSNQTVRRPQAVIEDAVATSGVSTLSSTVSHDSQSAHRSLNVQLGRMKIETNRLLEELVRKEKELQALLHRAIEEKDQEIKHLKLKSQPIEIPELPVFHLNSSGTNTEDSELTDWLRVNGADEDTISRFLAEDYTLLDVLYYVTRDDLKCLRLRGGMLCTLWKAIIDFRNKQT
Data set [11] is described as follows: Cmax in Sprague-Dawley rat at 10 mg/kg, po administered via gavage by LC-MS/MS analysis. In kind it is ADME, organism-based. Conditions: in vivo. The arrangement: dose 10 mg/kg, route oral. Summed up:
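Serial jugular-vein blood taken at set times, spun to plasma at 4 ℃, stored at -80 °C. Plasma extracted with acetonitrile containing internal standard, quantified by LC-MS/MS; noncompartmental fit.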

The species named for a further data set is Homo sapiens. Put plainly: Inhibition of recombinant full-length human ATRIP/ATR M211T mutant at 10 uM using GST-cMyc-p53 as substrate measured after 40 mins by fluorescence assay.
The target of data set [12] is Aurora kinase C (Homo sapiens) (UniProt Q9UQB9). Briefly: Inhibition of recombinant human AURKC (35 to end residues) at 10 uM using AKRRRLSSLRA as substrate measured after 40 mins in presence of [gamma33P]ATP by scintillation counting method.
Sequence of Aurora kinase C (Homo sapiens) (Q9UQB9 whole entry): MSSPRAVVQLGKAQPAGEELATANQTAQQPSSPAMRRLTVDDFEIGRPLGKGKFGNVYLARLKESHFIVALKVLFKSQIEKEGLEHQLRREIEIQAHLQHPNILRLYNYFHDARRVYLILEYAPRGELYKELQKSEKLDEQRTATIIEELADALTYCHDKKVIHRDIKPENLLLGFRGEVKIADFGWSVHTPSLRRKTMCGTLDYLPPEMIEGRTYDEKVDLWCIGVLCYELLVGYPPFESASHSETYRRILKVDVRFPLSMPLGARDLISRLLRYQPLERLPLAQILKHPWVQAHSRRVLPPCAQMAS
Data set [13] addresses Cytoplasmic tyrosine-protein kinase BMX (Homo sapiens) (UniProt P51813). Briefly: Inhibition of full-length recombinant human BMX at 10 uM using poly(Glu, Tyr) 4:1 as substrate measured after 40 mins in presence of [gamma33P]ATP by scintillation counting method. Summed up: (§2)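 Kinase panel of 422 kinases screened by Eurofins KinaseProfiler at a single test-compound concentration of 10 µM.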

Data set [14] concerns the target Dual specificity mitogen-activated protein kinase kinase 6 (Homo sapiens) (UniProt P52564). Briefly: Inhibition of recombinant human MKK6 (4 to end residues) at 10 uM using unactive SAPK2a as substrate measured after 40 mins in presence of [gamma33P]ATP by scintillation counting method.
For data set [15], the target named is Tyrosine-protein kinase Lck (Homo sapiens) (UniProt P06239). Briefly: Inhibition of recombinant full-length human activated Lck at 10 uM using KVEKIGEGTYGVVYK as substrate measured after 40 mins in presence of [gamma33P]ATP by scintillation counting method.
In data set [16] the target is Bromodomain and PHD finger-containing protein 3 (Homo sapiens) (UniProt Q9ULD4). Briefly: Binding affinity to human partial length BRPF3 (E588 to G701 residues) expressed in bacterial expression system at 1 uM by BROMOscan assay. Summed up:
as §1

The target in data set [17] is Macrophage-stimulating protein receptor (Homo sapiens) (UniProt Q04912). Briefly: Inhibition of human Ron (983 to end residues) using GGMEDIYFEFMGGKKK as substrate measured after 40 mins in presence of [gamma33P]ATP by scintillation counting method. Summed up:
as §2

In data set [18] the target is Serine/threonine-protein kinase VRK2 (Homo sapiens) (UniProt Q86Y07). Briefly: Inhibition of human VRK2 (1 to 336 residues) using casein as substrate measured after 40 mins in presence of [gamma33P]ATP by scintillation counting method.
The target of data set [19] is Tyrosine-protein kinase CSK (Homo sapiens) (UniProt P41240). Briefly: Inhibition of full-length recombinant human CSK at 10 uM using poly(Glu, Tyr) 4:1 as substrate measured after 40 mins in presence of [gamma33P]ATP by scintillation counting method. Summed up:
as §2

Data set [20] concerns the target Serine/threonine-protein kinase tousled-like 1 (Homo sapiens) (UniProt Q9UKI8). Briefly: Inhibition of recombinant full-length human TLK1 at 10 uM using casein as substrate measured after 40 mins in presence of [gamma33P]ATP by scintillation counting method.
For data set [21], the target named is Activin receptor type-1 (Homo sapiens) (UniProt Q04771). Put plainly: Inhibition of recombinant human ALK2 (142 to end residues) at 10 uM using casein as substrate measured after 40 mins in presence of [gamma33P]ATP by scintillation counting method.
Data set [22] addresses Inhibitor of nuclear factor kappa-B kinase subunit alpha (Homo sapiens) (UniProt O15111). Put plainly: Inhibition of recombinant full-length human IKKalpha (959 to end residues) at 10 uM using peptide substrate measured after 40 mins in presence of [gamma33P]ATP by scintillation counting method.

Sequence of Inhibitor of nuclear factor kappa-B kinase subunit alpha (Homo sapiens) (O15111 whole entry): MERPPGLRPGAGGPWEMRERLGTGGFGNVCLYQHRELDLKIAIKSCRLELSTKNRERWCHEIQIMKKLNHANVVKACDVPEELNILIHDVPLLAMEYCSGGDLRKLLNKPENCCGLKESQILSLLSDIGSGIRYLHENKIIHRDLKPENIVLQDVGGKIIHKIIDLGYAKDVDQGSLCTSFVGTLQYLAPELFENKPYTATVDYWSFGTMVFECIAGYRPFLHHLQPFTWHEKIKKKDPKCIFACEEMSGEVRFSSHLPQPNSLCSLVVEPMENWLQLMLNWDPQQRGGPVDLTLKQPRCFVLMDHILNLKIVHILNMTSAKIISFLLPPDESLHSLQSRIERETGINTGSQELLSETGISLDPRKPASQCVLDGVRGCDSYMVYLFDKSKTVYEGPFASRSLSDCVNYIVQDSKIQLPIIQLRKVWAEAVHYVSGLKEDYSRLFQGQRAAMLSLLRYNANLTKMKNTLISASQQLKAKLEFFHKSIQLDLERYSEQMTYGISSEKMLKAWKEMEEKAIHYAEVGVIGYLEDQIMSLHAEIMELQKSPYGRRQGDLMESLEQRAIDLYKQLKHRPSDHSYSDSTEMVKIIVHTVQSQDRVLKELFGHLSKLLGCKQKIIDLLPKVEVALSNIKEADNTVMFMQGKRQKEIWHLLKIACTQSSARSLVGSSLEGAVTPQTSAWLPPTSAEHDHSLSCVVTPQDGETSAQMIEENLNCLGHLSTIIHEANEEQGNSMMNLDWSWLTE
Sequence of Serine/threonine-protein kinase tousled-like 1 (Homo sapiens) (Q9UKI8 whole entry): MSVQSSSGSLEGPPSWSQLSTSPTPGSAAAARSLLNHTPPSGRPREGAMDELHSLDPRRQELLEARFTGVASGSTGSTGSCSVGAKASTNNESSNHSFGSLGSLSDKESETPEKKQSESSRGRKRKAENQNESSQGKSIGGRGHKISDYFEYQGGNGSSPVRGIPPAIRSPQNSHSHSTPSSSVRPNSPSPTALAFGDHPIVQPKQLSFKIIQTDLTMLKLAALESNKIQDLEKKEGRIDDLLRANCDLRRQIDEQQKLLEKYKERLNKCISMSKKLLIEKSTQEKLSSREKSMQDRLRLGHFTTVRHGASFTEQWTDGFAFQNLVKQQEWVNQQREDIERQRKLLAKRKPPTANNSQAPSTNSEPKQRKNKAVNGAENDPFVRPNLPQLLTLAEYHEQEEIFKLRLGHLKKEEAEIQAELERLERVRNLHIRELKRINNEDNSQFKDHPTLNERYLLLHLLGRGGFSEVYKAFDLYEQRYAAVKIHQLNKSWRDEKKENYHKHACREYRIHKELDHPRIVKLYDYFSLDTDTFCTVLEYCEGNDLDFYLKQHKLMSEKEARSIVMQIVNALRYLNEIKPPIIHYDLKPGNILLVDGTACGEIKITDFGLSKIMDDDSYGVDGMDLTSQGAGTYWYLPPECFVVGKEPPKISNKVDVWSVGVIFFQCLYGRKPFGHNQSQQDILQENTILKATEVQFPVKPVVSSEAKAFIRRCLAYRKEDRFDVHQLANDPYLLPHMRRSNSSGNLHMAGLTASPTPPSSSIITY
Sequence of Testis-specific serine/threonine-protein kinase 4 (Homo sapiens) (Q6SA08 whole entry, the tested form may be a part): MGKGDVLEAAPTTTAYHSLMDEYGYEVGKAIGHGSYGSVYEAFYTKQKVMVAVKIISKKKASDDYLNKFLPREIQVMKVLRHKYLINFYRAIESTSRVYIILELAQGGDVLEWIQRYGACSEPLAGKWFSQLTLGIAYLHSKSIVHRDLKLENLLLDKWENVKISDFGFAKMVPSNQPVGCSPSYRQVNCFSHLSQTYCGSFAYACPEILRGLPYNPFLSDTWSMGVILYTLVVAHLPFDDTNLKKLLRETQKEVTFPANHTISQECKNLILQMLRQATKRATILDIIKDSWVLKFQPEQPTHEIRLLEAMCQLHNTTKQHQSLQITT

Take `CN1C[C@H](Nc2nc3cc[nH]c3c(=O)n2C)C[C@H](c2ccc3c(c2)OCCO3)C1`: in data set [1], the outcome was inactive. Further, the inhibition entry in data set [2], in [3], in [4], in data set [5], in [6] and in data set [7] was “inactive” each time. Also, the inhibition entry (in data set [8]; in [9]; in data set [10]; in the data set listed under Homo sapiens; in data set [12]; in [13]) was “inactive” each time. The inhibition entry in [14], in [15], in [17], in data set [18], in [19] and in data set [20] was “inactive” in each case. In addition, the inhibition entry in data set [21] and in data set [22] was “inactive” each time. The outcome (at Peregrin (Homo sapiens); in data set [16]) was Active. Besides, in data set [11], the Cmax is 1420 ng/mL.
